{"source": "ChEMBL document CHEMBL4130635", "about": "“2,4-Diaminoquinazolines as Dual Toll-like Receptor (TLR) 7/8 Modulators for the Treatment of Hepatitis B Virus” (J Med Chem, 2018)", "key": {"Plasma [1]": {"system": "Plasma", "experiment": "Upregulation of IP-10 mRNA expression levels in C57BL/6J mouse plasma at 10 mg/kg, po by RT-qPCR analysis (reference value: 1)", "format": "functional"}, "[2]": {"experiment": "Cmax in Sprague-Dawley rat plasma at 10 mg/kg, po", "format": "ADME, organism-based", "parameters": "dose 10 mg/kg, route oral", "summary_of_the_method": "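Male Sprague-Dawley rats given 10 mg/kg po as a solution. Compound measured in portal vein, systemic plasma and liver. Cmax taken from concentration–time profiles.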"}, "Cynomolgus monkey [3]": {"system": "Cynomolgus monkey", "experiment": "Proinflammatory activity in cynomolgus monkey plasma assessed as IL-6 levels at 3 mg/kg, po after 24 hrs by Luminex assay (reference value: 80 pg/ml)", "format": "functional, Macaca fascicularis"}, "Liver [4]": {"system": "Liver", "experiment": "Proinflammatory activity in C57BL/6J mouse liver assessed as CXCL-1 levels at 0.3 mg/kg, po by multiplex assay (reference value: 25 pg/g)", "format": "functional"}, "[5]": {"molecular_target": "T1, TLR7 and TLR8 (Homo sapiens) (UniProt Q9NYK1+Q9NR97)", "experiment": "Agonist activity at TLR7/8 in human PBMCs co-cultured with primary human hepatocytes infected with HBV genotype C for 12 days assessed as increase in IL-6 levels up to 5 uM measured after 42 days"}, "[6]": {"molecular_target": "T1, TLR7 and TLR8 (Homo sapiens)", "experiment": "Agonist activity at TLR7/8 in human PBMCs co-cultured with primary human hepatocytes infected with HBV genotype C for 12 days assessed as increase in IFNalpha2 levels up to 5 uM measured after 42 days"}, "Plasma [7]": {"system": "Plasma", "experiment": "Proinflammatory activity in C57BL/6J mouse plasma assessed as CXCL-1 levels at 3 mg/kg, po by multiplex assay (reference value: 230 pg/ml)", "format": "functional"}, "[8]": {"experiment": "Selectivity index, ratio of compound concentration causing induction of AST level in primary human hepatocytes infected with HBV genotype C for 12 days followed by exposure to conditioned supernatant from at 5 uM compound treated PBMCs measured after 42 days to Agonist activity at human TLR7 expressed in HEK293 cells"}, "Plasma [9]": {"system": "Plasma", "experiment": "Proinflammatory activity in C57BL/6J mouse plasma assessed as IL-6 levels at 0.3 mg/kg, po by multiplex assay (reference value: 505 pg/ml)", "format": "functional"}, "Liver [10]": {"system": "Liver", "experiment": "Upregulation of IP-10 mRNA expression levels in C57BL/6J mouse liver at 3 mg/kg, po by RT-qPCR analysis (reference value: 1)", "format": "functional"}, "Cynomolgus monkey [11]": {"system": "Cynomolgus monkey", "experiment": "Effect on cytokine profile in cynomolgus monkey plasma assessed as IP10 levels at 1 mg/kg, po after 24 hrs by Luminex assay (reference value: 18.5 pg/ml)", "format": "functional, Macaca fascicularis", "summary_of_the_method": "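Healthy cynomolgus monkeys given single oral doses of 1, 3, 9 and 30 mg/kg, with a 2-week wash-out planned between doses. Systemic cytokine levels in plasma were sampled at 0.5, 1, 2, 4, 9 and 24 h postdose.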"}, "Liver [12]": {"system": "Liver", "experiment": "Proinflammatory activity in C57BL/6J mouse liver assessed as TNFalpha levels at 30 mg/kg, po by multiplex assay (reference value: 15 pg/g)", "format": "functional"}, "Plasma [13]": {"system": "Plasma", "experiment": "Proinflammatory activity in C57BL/6J mouse plasma assessed as IL-1beta levels at 30 mg/kg, po by multiplex assay (reference value: 60 pg/ml)", "format": "functional"}, "[14]": {"experiment": "Tmax in Sprague-Dawley rat liver at 10 mg/kg, po", "format": "ADME, organism-based"}, "Plasma [15]": {"system": "Plasma", "experiment": "Proinflammatory activity in C57BL/6J mouse plasma assessed as TNFalpha levels at 30 mg/kg, po by multiplex assay (reference value: 70 pg/ml)", "format": "functional"}, "Plasma [16]": {"system": "Plasma", "experiment": "Effect on cytokine profile in C57BL/6J mouse plasma assessed as IL-12p70 levels at 30 mg/kg, po by multiplex assay (reference value: 560 pg/ml)", "format": "functional", "summary_of_the_method": "(§1)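 Single oral gavage in 20% HP-β-CD to healthy C57BL/6 mice, groups of 15 at 0.3, 1, 3, 10 or 30 mg/kg. Three mice per group sacrificed at 0.5, 1, 2, 4 or 7 h. Plasma and liver cytokines by multiplex, maximum level reported, rounded to nearest multiple of 5.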"}, "Liver [17]": {"system": "Liver", "experiment": "Proinflammatory activity in C57BL/6J mouse liver assessed as IL-1beta levels at 10 mg/kg, po by multiplex assay", "format": "functional"}, "[18]": {"experiment": "Stability in dog hepatocytes assessed compound turnover at 1 uM after 60 mins", "format": "ADME, cell-based, Canis lupus familiaris, Hepatocyte", "conditions": "read-out: Drug metabolism"}, "Cynomolgus monkey [19]": {"system": "Cynomolgus monkey", "experiment": "Proinflammatory activity in cynomolgus monkey plasma assessed as IL-8 levels at 3 mg/kg, po after 24 hrs by Luminex assay (reference value: 430 pg/ml)", "format": "functional, Macaca fascicularis"}, "Cynomolgus monkey [20]": {"system": "Cynomolgus monkey", "experiment": "Induction of ISG response in cynomolgus monkey plasma assessed as upregulation of Mx1 mRNA expression at 30 mg/kg, po after 24 hrs by Fluidigm RT-qPCR analysis (reference value: 1)", "format": "functional, Macaca fascicularis", "summary_of_the_method": "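Cynomolgus monkeys, single oral doses of 1, 3, 9 and 30 mg/kg with a planned 2-week wash-out between doses. Systemic ISG (ISG15, Mx1, OAS1) mRNA was measured by Fluidigm RT-qPCR at 1, 2, 4, 8 and 24 h postdose.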"}, "Liver [21]": {"system": "Liver", "experiment": "Proinflammatory activity in C57BL/6J mouse liver assessed as TNFalpha levels at 0.3 mg/kg, po by multiplex assay (reference value: 15 pg/g)", "format": "functional"}, "[22]": {"experiment": "Cmax in C57BL/6J mouse plasma at 3 mg/kg, po by LC-MS analysis", "format": "ADME, organism-based", "parameters": "dose 3 mg/kg, route oral", "summary_of_the_method": "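Healthy C57BL/6 mice, groups of 15, given a single oral dose (0.3, 1, 3, 10 or 30 mg/kg) in 20% HP-β-CD. Blood drawn at 0.5 h. Three mice per group sacrificed at 0.5, 1, 2, 4 or 7 h, and compound in plasma and liver measured by LC−MS. Values rounded to whole numbers.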"}, "[23]": {"experiment": "Cmax in cynomolgus monkey plasma at 3 mg/kg, po by LC-MS analysis", "format": "ADME, organism-based, Macaca fascicularis", "parameters": "dose 3 mg/kg, route oral", "summary_of_the_method": "(§2)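 Healthy cynomolgus monkeys received oral doses of 1, 3, 9 and 30 mg/kg, with a 2-week wash-out between doses. Systemic compound concentrations by LC−MS at 0.25, 0.5, 1, 2, 4, 8 and 24 h postdose.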"}, "Cynomolgus monkey [24]": {"system": "Cynomolgus monkey", "experiment": "Activation of monocytes in cynomolgus monkey plasma assessed as upregulation of MIP1 levels at 3 mg/kg, po after 24 hrs by Luminex assay (reference value: 37 pg/ml)", "format": "functional, Macaca fascicularis"}, "[25]": {"experiment": "Solubility of the compound in FeSSIF", "format": "physicochemical"}, "[26]": {"experiment": "Cmax in cynomolgus monkey plasma at 1 mg/kg, po by LC-MS analysis", "format": "ADME, organism-based, Macaca fascicularis", "parameters": "dose 1 mg/kg, route oral", "summary_of_the_method": "as §2"}, "Cynomolgus monkey [27]": {"system": "Cynomolgus monkey", "experiment": "Upregulation of Tlr7 expression in cynomolgus monkey plasma at 1 mg/kg, po after 24 hrs by Fluidigm RT-qPCR analysis (reference value: 1.8)", "format": "functional, Macaca fascicularis"}, "[28]": {"experiment": "Stability in rat hepatocytes assessed compound turnover at 1 uM after 60 mins", "format": "ADME, cell-based, Hepatocyte", "conditions": "read-out: Drug metabolism"}, "Plasma [29]": {"system": "Plasma", "experiment": "Upregulation of IP-10 mRNA expression levels in C57BL/6J mouse plasma at 3 mg/kg, po by RT-qPCR analysis (reference value: 1)", "format": "functional"}, "Plasma [30]": {"system": "Plasma", "experiment": "Anti-inflammatory activity in C57BL/6J mouse plasma assessed as IL-10 levels at 10 mg/kg, po by multiplex assay (reference value: 120 pg/ml)", "format": "functional", "summary_of_the_method": "as §1"}, "Liver [31]": {"system": "Liver", "experiment": "Proinflammatory activity in C57BL/6J mouse liver assessed as TNFalpha levels at 10 mg/kg, po by multiplex assay (reference value: 15 pg/g)", "format": "functional"}}, "note": "Calls of active or inactive are those of the source. The rule behind the calls is not given here.", "data": [{"compound": "CCC[C@@H](CCO)Nc1nc(N)nc2c(F)cccc12", "values": [{"measurement": "fold change (FC)", "setting": "Plasma [1]", "result": 2875}, {"measurement": "Cmax", "setting": "[2]", "result": 16, "unit": "ng/mL"}, {"measurement": "Activity", "setting": "Cynomolgus monkey [3]", "result": 200, "unit": "pg/mL"}, {"measurement": "Activity", "setting": "Liver [4]", "result": 7790, "unit": "pg/g"}, {"measurement": "Activity", "setting": "[5]", "result": "Active"}, {"measurement": "Activity", "setting": "[6]", "result": "Active"}, {"measurement": "Activity", "setting": "Plasma [7]", "result": ">10000", "unit": "pg/mL"}, {"measurement": "Ratio", "setting": "[8]", "result": 25}, {"measurement": "Activity", "setting": "Plasma [9]", "result": 480, "unit": "pg/mL"}, {"measurement": "fold change (FC)", "setting": "Liver [10]", "result": 845}, {"measurement": "Activity", "setting": "Cynomolgus monkey [11]", "result": 1690, "unit": "pg/mL"}, {"measurement": "Activity", "setting": "Liver [12]", "result": 13600, "unit": "pg/g"}, {"measurement": "Activity", "setting": "Plasma [13]", "result": 70, "unit": "pg/mL"}, {"measurement": "Tmax", "setting": "[14]", "result": 30, "unit": "min"}, {"measurement": "Activity", "setting": "Plasma [15]", "result": ">10000", "unit": "pg/mL"}, {"measurement": "Activity", "setting": "Plasma [16]", "result": 820, "unit": "pg/mL"}, {"measurement": "Activity", "setting": "Liver [17]", "result": 29525, "unit": "pg/g"}, {"measurement": "metabolised at 1 h, 1 µM", "setting": "[18]", "result": 77, "unit": "%"}, {"measurement": "Activity", "setting": "Cynomolgus monkey [19]", "result": 1505, "unit": "pg/mL"}, {"measurement": "fold change (FC)", "setting": "Cynomolgus monkey [20]", "result": 65}, {"measurement": "Activity", "setting": "Liver [21]", "result": 1945, "unit": "pg/g"}, {"measurement": "Cmax", "setting": "[22]", "result": 22, "unit": "ng/mL"}, {"measurement": "Cmax", "setting": "[23]", "result": 142, "unit": "ng/mL"}, {"measurement": "Activity", "setting": "Cynomolgus monkey [24]", "result": 85, "unit": "pg/mL"}, {"measurement": "solubility", "setting": "[25]", "result": "> 4000", "unit": "µg/mL"}, {"measurement": "Cmax", "setting": "[26]", "result": 38, "unit": "ng/mL"}, {"measurement": "fold change (FC)", "setting": "Cynomolgus monkey [27]", "result": 4.8}, {"measurement": "metabolised at 1 h, 1 µM", "setting": "[28]", "result": 96, "unit": "%"}, {"measurement": "fold change (FC)", "setting": "Plasma [29]", "result": 2485}, {"measurement": "Activity", "setting": "Plasma [30]", "result": 29450, "unit": "pg/mL"}, {"measurement": "Activity", "setting": "Liver [31]", "result": 8330, "unit": "pg/g"}]}]}
